Source: ChEMBL document CHEMBL4814013, “Scaffold repurposing of fendiline: Identification of potent KRAS plasma membrane localization inhibitors” (Eur J Med Chem, 2021)
pIC50: −log10 of the molar value. The source made the active and inactive calls. The calls are words filed in the database; no cut-off is given here.

Tests used:
HEC-1-A = assay: Antiproliferative activity against human HEC-1-A cells expressing mutant KRAS assessed as reduction in cell growth incubated for 72 hrs by CyQuant proliferation assay; assay type: functional, cell-based
In short: (§1)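 Cells seeded in 96-well plates; after 24 h fresh growth medium with 0.1% DMSO vehicle or drug added (highest dose 30 µM for cancer lines), grown 72 h at 37 °C, 5% CO2. Live cell number measured by CyQUANT fluorescence. IC50 from three independent experiments. MEFs were isogenic lines carrying oncogenic BRAF or KRAS.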

MIA PaCa-2 [1] = assay: Antiproliferative activity against human MIA PaCa-2 cells expressing KRAS mutant assessed as reduction in cell growth incubated for 72 hrs by CyQuant proliferation assay; assay type: functional, cell-based; settings: MIA PaCa-2, 72 h; in short: as §1
[2] = Antiproliferative activity against human MOH cells expressing KRAS mutant assessed as reduction in cell growth incubated for 72 hrs by CyQuant proliferation assay; assay type: functional, cell-based; in short: as §1
Caco-2 = assay: Antiproliferative activity against human Caco-2 cells expressing wild type KRAS assessed as reduction in cell growth incubated for 72 hrs by CyQuant proliferation assay; assay type: functional, cell-based; settings: Caco-2, 72 h; in short: as §1
Ishikawa = assay: Antiproliferative activity against human Ishikawa cells expressing wild type KRAS assessed as reduction in cell growth incubated for 72 hrs by CyQuant proliferation assay; assay type: functional, cell-based; in short: as §1
MDCK [3] = assay: Cytotoxicity against dog MDCK cells at 30 uM; assay type: functional, cell-based; settings: Canis lupus familiaris
[4] = Antiproliferative activity against human MPANC96 cells expressing KRAS mutant assessed as reduction in cell growth incubated for 72 hrs by CyQuant proliferation assay; assay type: functional, cell-based; settings: MPANC96, 72 h; in short: as §1
NCI-H1299 = assay: Antiproliferative activity against human NCI-H1299 cells expressing wild type KRAS assessed as reduction in cell growth incubated for 72 hrs by CyQuant proliferation assay; assay type: functional, cell-based; settings: NCI-H1299, 72 h; in short: as §1
SK-CO-1 = assay: Antiproliferative activity against human SK-CO-1 cells expressing mutant KRAS assessed as reduction in cell growth incubated for 72 hrs by CyQuant proliferation assay; assay type: functional, cell-based; settings: SK-CO-1, 72 h; in short: as §1
HEC-1B cell line = assay: Antiproliferative activity against human HEC-1B cells expressing mutant KRAS assessed as reduction in cell growth incubated for 72 hrs by CyQuant proliferation assay; assay type: functional, cell-based; in short: as §1
NCI-H522 = assay: Antiproliferative activity against human NCI-H522 cells expressing wild type KRAS assessed as reduction in cell growth incubated for 72 hrs by CyQuant proliferation assay; assay type: functional, cell-based; settings: NCI-H522, 72 h; in short: as §1
BXPC-3 = assay: Antiproliferative activity against human BXPC-3 cells expressing wild type KRAS assessed as reduction in cell growth incubated for 72 hrs by CyQuant proliferation assay; assay type: functional, cell-based; settings: BXPC-3, 72 h; in short: as §1
MDCK [5] = assay: Inhibition of ASM in dog MDCK cells co-expressing recombinant full length mGFP-tagged KRAS G12V mutant and mCherry-CAAX assessed as reduction in plasma membrane localization of KRAS mutant incubated for 48 hrs by confocal microscopic analysis relative to control; assay type: cell membranes; settings: Canis lupus familiaris
In short: (§2)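 MDCK cells stably co-expressing mGFP-KRAS G12V or mGFP-LactC2 with mCherry-CAAX (HRAS 179–189 C181S/C184S) grown on coverslips in DMEM/10% FBS. Treated 48 h with 0.1% DMSO or graded drug, fixed in 4% paraformaldehyde, then quantitative confocal imaging. Mislocalization scored as the Manders fraction of mCherry-CAAX co-localizing with the GFP probe. IC50 and Emax from three independent experiments.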

NCI-H1975 = assay: Antiproliferative activity against human NCI-H1975 cells expressing wild type KRAS assessed as reduction in cell growth incubated for 72 hrs by CyQuant proliferation assay; assay type: functional, cell-based; settings: NCI-H1975, 72 h; in short: as §1
NCI-H23 = assay: Antiproliferative activity against human NCI-H23 cells expressing mutant KRAS assessed as reduction in cell growth incubated for 72 hrs by CyQuant proliferation assay; assay type: functional, cell-based; settings: NCI-H23, 72 h; in short: as §1
Caenorhabditis elegans = assay: In vivo inhibition of KRAS signaling in Caenorhabditis elegans lin-1 L1 harboring let60 […] mutant assessed as reduction in multi-vulva phenotype measured after 4 to 5 days culturing in buffer containing Escherichia coli OP50 by DIC/Nomarski microscopic analysis; assay type: functional, organism-based; settings: dose 0.1-30 µM, time 4-5 day
In short: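 let-60 (n1046) or lin-1 L1 larvae cultured in M9 buffer with E. coli OP50 plus DMSO vehicle or compound at 0.1, 0.3, 1, 3, 10 or 30 µM. After 4–5 days, adults were scored for multi-vulva by DIC/Nomarski microscopy.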

MEF [6] = assay: Cytotoxicity against mouse MEF cells expressing BRAF V600E mutant and wild type KRAS assessed as reduction in cell growth incubated for 72 hrs by CyQuant proliferation assay; assay type: functional, cell-based; in short: as §1
MDCK [7] = assay: Inhibition of ASM in dog MDCK cells co-expressing recombinant full length mGFP-tagged KRAS G12V mutant and mCherry-CAAX assessed as reduction in plasma membrane localization of KRAS mutant at 10 uM incubated for 48 hrs followed by incubation with recombinant ASM in continued presence of compound for 60 mins by confocal microscopic analysis; assay type: cell membranes; settings: Canis lupus familiaris, time 49.0 hrs
In short: (§3)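 MDCK cells stably co-expressing mGFP-KRAS G12V and mCherry-CAAX seeded on glass coverslips and grown 48 h with or without compound. Medium then replaced with fresh medium containing 2 units/mL recombinant ASM, drug continued, for 60 min. Cells mounted in mowiol and imaged by confocal microscopy. Mislocalization scored by Manders coefficient.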

Mus musculus [8] = assay: In vivo inhibition of ASM in nu/nu mouse xenografted with human MIA PaCa-2 cells harboring KRAS mutation assessed as increase in SM accumulation in tumor at 12.5 mg/kg, ip administered once daily for 5 days with 2 days break by GFP-lysenin staining based confocal laser microscopy; assay type: functional, organism-based; settings: time 5.0 day
In short: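 Sections of MiaPaCa-2 xenograft tumors from i.p.-treated nu/nu mice (12.5 mg/kg) stained with GFP-tagged lysenin to detect sphingomyelin.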

MDCK [9] = assay: Reduction in expression of human GFP-tagged ASM transfected in dog MDCK cells at 5 uM incubated for 48 hrs by western blot analysis; assay type: functional, cell-based; settings: Canis lupus familiaris
In short: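 SMPD1-GFP-expressing MDCK cells treated 48 h with 5 µM compound, washed in cold PBS and lysed in Tris pH 7.5 buffer with NaF, EGTA, DTT, vanadate, 1% NP40 and protease inhibitors. 20 µg of protein resolved by SDS-PAGE and immunoblotted. Signals detected by enhanced chemiluminescence and quantified by densitometry.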

[10] = biological target: T1, Sphingomyelin phosphodiesterase (Homo sapiens) (UniProt P17405); assay: Inhibition of human GFP-tagged ASM expressed in dog MDCK cells using sphingomyelin as substrate at 5 uM incubated for 48 hrs by Amplex Red dye based fluorescence analysis; assay type: cell-based
T1 sequence (whole entry): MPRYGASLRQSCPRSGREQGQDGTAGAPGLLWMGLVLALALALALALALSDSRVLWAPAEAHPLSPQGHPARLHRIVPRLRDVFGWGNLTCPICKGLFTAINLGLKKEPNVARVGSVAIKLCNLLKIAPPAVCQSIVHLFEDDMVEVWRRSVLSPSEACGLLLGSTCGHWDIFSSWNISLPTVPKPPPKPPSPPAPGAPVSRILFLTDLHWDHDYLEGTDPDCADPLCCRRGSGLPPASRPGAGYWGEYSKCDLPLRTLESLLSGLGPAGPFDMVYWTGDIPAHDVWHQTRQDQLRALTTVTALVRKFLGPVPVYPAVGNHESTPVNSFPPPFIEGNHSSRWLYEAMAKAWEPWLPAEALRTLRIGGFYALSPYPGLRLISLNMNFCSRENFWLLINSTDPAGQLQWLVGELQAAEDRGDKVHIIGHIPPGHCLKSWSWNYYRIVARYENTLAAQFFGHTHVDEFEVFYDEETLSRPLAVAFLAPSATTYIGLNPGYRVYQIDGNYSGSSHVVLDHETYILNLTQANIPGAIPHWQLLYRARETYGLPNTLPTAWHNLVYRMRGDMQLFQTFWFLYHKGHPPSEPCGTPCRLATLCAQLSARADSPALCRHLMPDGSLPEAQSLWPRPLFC
In short: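 MDCK cells stably expressing human SMPD1-GFP treated 48 h at 5 µM. Whole-cell lysate, made without DTT, mixed with 50 mM sodium acetate pH 5.0 plus sphingomyelin and held 1 h at 37 °C. pH then raised to 7.4 with Amplex Red mix (100 µM Amplex Red, 2 U/mL HRP, 0.2 U/mL choline oxidase, 8 U/mL alkaline phosphatase, 100 mM Tris pH 8.0), 60 min at 37 °C. Fluorescence read at Ex 540/Em 590 nm. Controls: 0.1 U/mL SMase (positive), buffer alone (negative).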

Mus musculus [11] = assay: In vivo inhibition of Ca2+ channel in nu/nu mouse xenografted with human MIA PaCa-2 cells harboring KRAS mutation assessed as blood vessel dialation in tumor at 1 to 5 mg/kg, ip administered once daily for 5 days with 2 days break by immunostaining; assay type: functional, organism-based; settings: dose 1-5 mg/kg, time 5.0 day
MEF [12] = assay: Antiproliferative activity against mouse MEF cells expressing KRAS G12D mutant assessed as reduction in cell growth incubated for 72 hrs by CyQuant proliferation assay; assay type: functional, cell-based; in short: as §1
MIA PaCa-2 [13] = assay: Antitumor activity human MIA PaCa-2 cells harboring KRAS mutation xenografted in nu/nu mouse assessed as induction of apoptosis by measuring increase in cleaved caspase 3 level in tumor at 1 to 5 mg/kg, ip administered once daily for 5 days with 2 days break by immunohistochemistry; assay type: functional, organism-based; settings: dose 1-5 mg/kg, time 5.0 day
In short: (§4)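 Paraffin tumor sections of 4–5 µm were deparaffinized and given heat antigen retrieval in 10 mM sodium citrate. Endogenous peroxidase was quenched and sections blocked in 2.5% normal goat serum. Primary antibody (pERK or cleaved caspase 3) applied overnight at 4 °C, biotinylated secondary 1:250 for 45 min at rt, then ABC reagent 30 min and DAB development. Rabbit IgG served as control.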

Mus musculus [14] = assay: In vivo inhibition of KRAS signaling in nu/nu mouse xenografted with human MIA PaCa-2 cells harboring KRAS mutation assessed as decrease in ERK phosphorylation in tumor at 1 to 5 mg/kg, ip administered once daily for 5 days with 2 days break by immunohistochemistry; assay type: functional, organism-based; settings: dose 1-5 mg/kg, time 5.0 day; in short: as §4
MEF [15] = assay: Antiproliferative activity against mouse MEF cells expressing KRAS G12V mutant assessed as reduction in cell growth incubated for 72 hrs by CyQuant proliferation assay; assay type: functional, cell-based; in short: as §1
MDCK [16] = assay: Inhibition of ASM in dog MDCK cells co-expressing recombinant full length mGFP-tagged KRAS G12V mutant and mCherry-CAAX assessed as reduction in plasma membrane localization of KRAS mutant at 1 uM incubated for 48 hrs followed by incubation with recombinant ASM in continued presence of compound for 60 mins by confocal microscopic analysis; assay type: cell membranes; settings: Canis lupus familiaris, time 49.0 hrs; in short: as §3
[17] = Inhibition of ASM in dog MDCK cells co-expressing recombinant full length mGFP-tagged KRAS G12V mutant and mCherry-CAAX assessed as reduction in plasma membrane localization of KRAS mutant incubated for 48 hrs by confocal microscopic analysis; assay type: cell membranes, Canis lupus familiaris; in short: as §2
MDCK [18] = assay: Inhibition of ASM in dog MDCK cells co-expressing recombinant full length GFP-tagged LactC2 and mCherry-CAAX assessed as reduction in plasma membrane localization of LactC2 incubated for 48 hrs by confocal microscopic analysis; assay type: cell membranes; settings: Canis lupus familiaris; in short: as §2
KLE = assay: Antiproliferative activity against human KLE cells expressing wild type KRAS assessed as reduction in cell growth upto 30 uM incubated for 72 hrs by CyQuant proliferation assay; assay type: functional, cell-based; settings: dose microM <=30, time 72.0 hrs; in short: as §1
ESS-1 = assay: Antiproliferative activity against human ESS-1 cells expressing wild type KRAS assessed as reduction in cell growth upto 30 uM incubated for 72 hrs by CyQuant proliferation assay; assay type: functional, cell-based; settings: dose microM <=30, time 72.0 hrs; in short: as §1

Row | SMILES | pIC50 (HEC-1-A) | pIC50 (MIA PaCa-2 [1]) | pIC50 [2] | pIC50 (Caco-2) | pIC50 (Ishikawa) | Activity (MDCK [3]) | pIC50 [4] | pIC50 (NCI-H1299) | pIC50 (SK-CO-1) | pIC50 (HEC-1B cell line) | pIC50 (NCI-H522) | pIC50 (BXPC-3) | Emax (MDCK [5]) | pIC50 (NCI-H1975) | inhibition (Caenorhabditis elegans) | pIC50 (MEF [6]) | inhibition (MDCK [9]) | inhibition [10] | pIC50 (MEF [12]) | pIC50 (MEF [15]) | other results
1 | COc1ccc([C@@H](C)N(CC=C(c2ccccc2)c2ccccc2)CC=C(c2ccccc2)c2ccccc2)cc1 | < 4.52 | < 4.52 | < 4.52 | < 4.52 | < 4.52 | inactive | < 4.52 | < 4.52 | < 4.52 | < 4.52 | < 4.52 | < 4.52 | 0.74 | < 4.52 | – | – | – | – | – | – | pIC50 (NCI-H23): < 4.52
2 | CC(NCCC(c1ccccc1)c1ccccc1)c1ccccc1 (stereo unspecified) [FENDILINE] | 5.02 | 5.04 | 4.95 | 4.84 | < 4.52 | – | 4.97 | 4.61 | – | 5.01 | 4.53 | 4.54 | – | < 4.52 | Dose-Dependent Effect | 4.75 | inactive | Active | 4.88 | 5.09 | inhibition (MDCK [7]): inactive; inhibition (Mus musculus [8]): Active; inhibition (Mus musculus [11]): Active; Activity (MIA PaCa-2 [13]): inactive; inhibition (Mus musculus [14]): inactive
3 | COc1ccc([C@@H](C)N(CC=C(c2ccccc2)c2ccccc2)CCN2CCN(C)CC2)cc1 | – | 5.52 | 5.43 | 5.29 | < 4.52 | Active | 5.38 | 5.09 | 5.48 | 5.48 | 4.55 | 5.24 | 0.75 | < 4.52 | Dose-Dependent Effect | 5.12 | Active | Active | 5.43 | 5.57 | inhibition (MDCK [16]): inactive; pIC50 [17]: 7.00; inhibition (MDCK [18]): Active; Activity (KLE): inactive; Activity (ESS-1): inactive
